# Measured values as given in publication PMC8530978 (Bioorganic chemistry, 2021).
# Columns and labels:
# [1] = tested on: histone H3 acetylation and tubulin acetylation in HCT116 cells; experiment: Western blot of histone H3 and tubulin acetylation in HCT116 cells; type: cell-based, human; conditions: HCT116, 24 h, IPEs up to highest concentration 25 μM
# Procedure, shortened: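 HCT116 cells (2 × 10^6 per T-25 flask) adhered overnight, then given test compound at 1, 10 or 25 μM, or DMSO, for 24 h. Lysed in RIPA; protein measured by BCA. Acetyl-histone H3 and acetyl-tubulin immunoblotted, detected with fluorescent secondary antibodies on an Odyssey scanner.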
# HeLaM cells = experiment: Flow cytometry cell cycle analysis; type: cell-based
# Procedure, shortened: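 5 × 10^5 HeLaM cells plated, treated next day with test compound or DMSO for 24, 48 or 72 h. All cells (floating and attached) collected and fixed in 70% ethanol (final). […] 10 μg/ml, 30 min, 37 °C, then propidium iodide in PBS + 2% FBS. SubG1 gated; subG1 excluded before modeling live-cell cycle distribution.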
# [2] = tested on: mitotic spindle of HeLaM cells; type: cell-based; conditions: compound 10 μM + MG132 + ZM447439 (DMSO+MG132+ZM447439 3%)
# [3] = tested on: NCI sixty human tumor cell line panel; experiment: NCI sixty human tumor cell line panel, single dose 10 μM; type: cell-based; conditions: Homo sapiens; for activity at 10 µM: read-out: Mean % growth at 10 μM
# HDAC1 = HDAC1 (Homo sapiens, UniProt Q13547); experiment: HDAC-Glo inhibitor testing with recombinant HDAC1; type: biochemical
# HDAC2 = HDAC2 (Homo sapiens, UniProt Q92769); experiment: HDAC-Glo inhibitor testing with recombinant HDAC2; type: biochemical
# HDAC3 = HDAC3 (Homo sapiens, UniProt O15379); experiment: HDAC-Glo inhibitor testing with recombinant HDAC3; type: biochemical
# HDAC6 = biological target: T1, HDAC6 (Homo sapiens, UniProt Q9UBN7); experiment: HDAC-Glo inhibitor testing with recombinant HDAC6; type: biochemical
# T1 sequence (Q9UBN7 1-1215): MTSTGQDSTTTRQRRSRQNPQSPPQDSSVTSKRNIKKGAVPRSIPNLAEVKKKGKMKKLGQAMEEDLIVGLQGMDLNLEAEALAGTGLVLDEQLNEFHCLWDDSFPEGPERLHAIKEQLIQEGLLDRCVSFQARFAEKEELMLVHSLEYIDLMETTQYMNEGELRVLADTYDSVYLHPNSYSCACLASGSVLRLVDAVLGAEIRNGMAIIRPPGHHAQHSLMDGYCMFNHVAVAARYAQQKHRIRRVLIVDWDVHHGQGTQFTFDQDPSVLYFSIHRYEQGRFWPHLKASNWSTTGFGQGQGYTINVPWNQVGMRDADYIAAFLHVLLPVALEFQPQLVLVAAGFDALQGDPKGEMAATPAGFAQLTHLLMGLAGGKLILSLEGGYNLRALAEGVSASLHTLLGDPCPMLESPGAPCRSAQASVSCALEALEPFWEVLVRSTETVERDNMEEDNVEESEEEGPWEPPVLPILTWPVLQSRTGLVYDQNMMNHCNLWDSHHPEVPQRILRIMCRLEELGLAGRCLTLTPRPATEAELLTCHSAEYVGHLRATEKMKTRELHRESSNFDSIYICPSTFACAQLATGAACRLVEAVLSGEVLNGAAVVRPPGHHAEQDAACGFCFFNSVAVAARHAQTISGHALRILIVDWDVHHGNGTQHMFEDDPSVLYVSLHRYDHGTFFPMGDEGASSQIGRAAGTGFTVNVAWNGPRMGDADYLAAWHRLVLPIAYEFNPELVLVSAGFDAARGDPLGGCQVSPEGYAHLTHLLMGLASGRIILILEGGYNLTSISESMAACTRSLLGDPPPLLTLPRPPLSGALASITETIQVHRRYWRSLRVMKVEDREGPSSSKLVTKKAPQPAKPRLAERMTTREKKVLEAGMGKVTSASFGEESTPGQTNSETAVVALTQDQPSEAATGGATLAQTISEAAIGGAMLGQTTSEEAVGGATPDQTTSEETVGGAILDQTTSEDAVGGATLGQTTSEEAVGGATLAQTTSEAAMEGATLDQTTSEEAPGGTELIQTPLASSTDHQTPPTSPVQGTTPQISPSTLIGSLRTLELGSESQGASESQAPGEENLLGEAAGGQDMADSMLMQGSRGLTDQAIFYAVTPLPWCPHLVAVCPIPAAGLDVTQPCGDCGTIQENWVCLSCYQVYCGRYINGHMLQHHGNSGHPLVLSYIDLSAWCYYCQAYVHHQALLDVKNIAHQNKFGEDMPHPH
# HDAC8 = biological target: T2, HDAC8 (Homo sapiens, UniProt Q9BY41); experiment: HDAC-Glo inhibitor testing with recombinant HDAC8; type: biochemical; conditions: for remaining activity at 100 µM: read-out: HDAC8 activity remaining
# T2 sequence (Q9BY41 1-377): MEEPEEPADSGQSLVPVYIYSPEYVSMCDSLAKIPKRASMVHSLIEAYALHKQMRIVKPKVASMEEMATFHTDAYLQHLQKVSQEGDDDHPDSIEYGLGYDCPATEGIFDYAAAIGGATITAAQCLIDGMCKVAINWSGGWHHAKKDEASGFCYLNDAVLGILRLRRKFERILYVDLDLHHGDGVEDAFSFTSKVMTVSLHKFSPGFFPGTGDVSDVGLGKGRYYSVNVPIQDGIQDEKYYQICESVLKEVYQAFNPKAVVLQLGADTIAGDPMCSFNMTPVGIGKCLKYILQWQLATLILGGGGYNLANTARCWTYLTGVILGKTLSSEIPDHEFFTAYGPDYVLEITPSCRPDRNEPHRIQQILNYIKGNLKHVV
# NCI 60 cancer cell lines = experiment: NCI dose response assay; type: cell-based, human
# HCT 116 cells = experiment: MTS reduction assay, antiproliferative activity on HCT 116; type: cell-based; conditions: Homo sapiens, HCT-116, 96 h
# Procedure, shortened: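 HCT116 cells grown in McCoy's 5A with 10% FBS (37 °C, 5% CO2), seeded at 3 × 10^3/well in triplicate and left to adhere overnight. Exposed to test compound at 0.01–100 μM, or DMSO, for 96 h. MTS reagent added for 2 h at 37 °C; absorbance read at 490 nm. Curves of log(concentration) vs response fitted with a variable Hill slope.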
# [4] = biological target: tubulin heterodimers, purified from porcine brain (Sus scrofa, UniProt P02554); experiment: Turbidity-based tubulin polymerization assay; type: biochemical; conditions: 10 μM compound, 37 °C, exponential phase (DMSO 10 mOD/min)
# tubulin heterodimers, purified from porcine brain, sequence (P02554 whole entry): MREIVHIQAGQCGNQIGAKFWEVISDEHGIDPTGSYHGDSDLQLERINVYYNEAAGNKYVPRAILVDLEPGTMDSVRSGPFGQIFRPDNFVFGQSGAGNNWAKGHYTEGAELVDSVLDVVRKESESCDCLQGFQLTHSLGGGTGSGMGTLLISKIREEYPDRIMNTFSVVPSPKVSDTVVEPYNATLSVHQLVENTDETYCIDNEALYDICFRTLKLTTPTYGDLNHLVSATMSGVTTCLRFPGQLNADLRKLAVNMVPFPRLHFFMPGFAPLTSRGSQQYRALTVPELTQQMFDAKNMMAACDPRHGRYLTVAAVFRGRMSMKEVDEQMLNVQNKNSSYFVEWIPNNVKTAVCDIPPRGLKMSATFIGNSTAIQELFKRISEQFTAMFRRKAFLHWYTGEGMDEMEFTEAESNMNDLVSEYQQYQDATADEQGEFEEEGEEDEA
# tubulin heterodimers, purified from porcine brain, sequence (P02550 whole entry partner): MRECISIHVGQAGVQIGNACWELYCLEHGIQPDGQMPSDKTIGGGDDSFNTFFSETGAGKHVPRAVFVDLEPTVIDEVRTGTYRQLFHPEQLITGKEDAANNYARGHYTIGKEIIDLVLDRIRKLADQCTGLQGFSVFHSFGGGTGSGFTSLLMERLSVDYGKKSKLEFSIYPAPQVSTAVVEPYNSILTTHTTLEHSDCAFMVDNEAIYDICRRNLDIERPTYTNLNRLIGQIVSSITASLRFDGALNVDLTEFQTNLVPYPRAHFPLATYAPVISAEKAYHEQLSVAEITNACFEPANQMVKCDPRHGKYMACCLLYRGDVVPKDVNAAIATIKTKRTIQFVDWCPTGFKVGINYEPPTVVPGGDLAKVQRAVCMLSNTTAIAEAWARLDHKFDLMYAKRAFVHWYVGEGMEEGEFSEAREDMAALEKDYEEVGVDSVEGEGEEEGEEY
# HDAC2, sequence (Q92769 whole entry): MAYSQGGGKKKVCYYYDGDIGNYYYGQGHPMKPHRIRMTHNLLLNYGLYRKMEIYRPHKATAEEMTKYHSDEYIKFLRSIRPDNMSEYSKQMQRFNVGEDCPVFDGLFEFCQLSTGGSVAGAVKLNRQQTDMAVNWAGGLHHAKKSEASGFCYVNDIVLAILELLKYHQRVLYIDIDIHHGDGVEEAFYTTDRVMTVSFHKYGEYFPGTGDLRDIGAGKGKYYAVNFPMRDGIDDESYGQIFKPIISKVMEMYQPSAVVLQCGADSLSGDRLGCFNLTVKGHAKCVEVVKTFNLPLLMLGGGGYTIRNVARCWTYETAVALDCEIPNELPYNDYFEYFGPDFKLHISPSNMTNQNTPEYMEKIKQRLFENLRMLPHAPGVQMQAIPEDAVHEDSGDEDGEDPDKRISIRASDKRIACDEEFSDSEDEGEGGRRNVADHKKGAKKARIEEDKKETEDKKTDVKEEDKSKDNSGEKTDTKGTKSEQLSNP
# HDAC1, sequence (Q13547 whole entry): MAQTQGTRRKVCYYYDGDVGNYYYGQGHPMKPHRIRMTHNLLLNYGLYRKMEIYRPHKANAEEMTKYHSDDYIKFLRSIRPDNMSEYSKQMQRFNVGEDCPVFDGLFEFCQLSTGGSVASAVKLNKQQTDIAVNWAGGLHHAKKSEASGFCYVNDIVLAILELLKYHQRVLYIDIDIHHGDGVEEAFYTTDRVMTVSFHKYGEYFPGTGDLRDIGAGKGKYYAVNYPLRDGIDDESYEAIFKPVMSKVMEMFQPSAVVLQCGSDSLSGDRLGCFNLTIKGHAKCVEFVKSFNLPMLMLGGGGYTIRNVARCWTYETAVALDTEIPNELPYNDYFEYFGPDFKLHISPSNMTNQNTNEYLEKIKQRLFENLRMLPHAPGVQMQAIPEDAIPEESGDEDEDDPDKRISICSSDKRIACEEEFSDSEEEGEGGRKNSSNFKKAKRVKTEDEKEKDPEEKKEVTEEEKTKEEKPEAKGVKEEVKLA
# HDAC3, sequence (O15379 whole entry): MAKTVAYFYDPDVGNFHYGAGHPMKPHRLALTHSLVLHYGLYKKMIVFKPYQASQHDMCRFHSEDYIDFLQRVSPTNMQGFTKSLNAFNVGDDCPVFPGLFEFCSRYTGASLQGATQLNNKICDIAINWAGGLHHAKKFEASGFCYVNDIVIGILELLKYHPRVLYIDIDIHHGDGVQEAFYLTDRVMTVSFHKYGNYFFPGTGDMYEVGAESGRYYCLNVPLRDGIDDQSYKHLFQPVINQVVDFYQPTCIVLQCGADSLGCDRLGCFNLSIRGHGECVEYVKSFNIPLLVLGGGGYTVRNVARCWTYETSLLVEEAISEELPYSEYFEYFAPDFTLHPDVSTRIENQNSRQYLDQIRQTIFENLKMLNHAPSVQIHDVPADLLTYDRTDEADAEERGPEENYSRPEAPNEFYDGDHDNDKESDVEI
# HDAC3, sequence (Q9Y618 395-489 partner limits assumed): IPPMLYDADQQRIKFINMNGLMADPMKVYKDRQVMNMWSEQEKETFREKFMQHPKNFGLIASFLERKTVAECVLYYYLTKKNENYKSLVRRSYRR
SMILES,IC50 (HDAC1) [µM],IC50 (HDAC2) [µM],IC50 (HDAC3) [µM],IC50 (HDAC6) [µM],IC50 (HDAC8) [µM],remaining activity at 100 µM (HDAC8) [%],global histone H3 acetylation and tubulin acetylation [1],activity at 10 µM [3] [%],further results
"O=C(CCCCCCC(=O)Nc1ccccc1)NO [SAHA, reference compound]",,,,,,,dramatically increased,,"cells in G2/M (HeLaM cells; 48 hours, subG1 excluded (DMSO 10%)): 8.2%; subG1 population (HeLaM cells; 72 hr post treatment (DMSO 14%)): 37%; spindle collapse [2]: did not produce the same aberrant spindle"
"Cn1ccnc1C(=O)/C=C/c1ccc(CC(=O)Nc2ccc(S(F)(F)(F)(F)F)cc2)cc1 [IPE-22, (E)-2-(4-(3-(1-Methyl-1H-imidazol-2-yl)-3-oxoprop-1-en-1-yl)phenyl)-N-(4-(pentafluoro-λ^6-sulfanyl)phenyl)acetamide]",> 200,> 200,> 200,> 200,3 ± 0.2,20 to 60,,-18.8,"inhibition at 10 µM ([3]; read-out: growth inhibition at 10 μM): 100%; fold selectivity for HDAC8 compared to the other isoforms (HDAC8; from IC50 values, other isoforms >200 μM): ≥ 67 fold; GI50, all leukemia cell lines (NCI 60 cancer cell lines): upper nanomolar; spindle collapse [2]: phenotype was reproduced"
"Cn1ccnc1C(=O)/C=C/c1ccc(CC(=O)Nc2ccccc2)cc1 [IPE-16, (E)-2-(4-(3-(1-Methyl-1H-imidazol-2-yl)-3-oxoprop-1-en-1-yl)phenyl)-N-phenylacetamide]",,,,,,,no increase in global histone acetylation or tubulin acetylation,15.9,GI50 (HCT 116 cells): 5.91 µM; spindle collapse [2]: phenotype was reproduced
"CC(=O)O[C@H]1C(=O)[C@@]2(C)[C@H]([C@H](OC(=O)c3ccccc3)[C@]3(O)C[C@H](OC(=O)[C@H](O)[C@@H](NC(=O)c4ccccc4)c4ccccc4)C(C)=C1C3(C)C)[C@]1(OC(C)=O)CO[C@@H]1C[C@@H]2O [Taxol, reference compound]",,,,,,,,,Vmax of tubulin polymerization [4]: higher Vmax than DMSO
"Nc1ccccc1NC(=O)c1ccc(CNC(=O)OCc2cccnc2)cc1 [MS275, reference compound]",,,,,,,dramatically increased,,
"Cc1ccc(NC(=O)Cc2ccc(/C=C/C(=O)c3ncc[nH]3)cc2)cc1 [IPE-3, (E)-2-(4-(3-(1H-Imidazol-2-yl)-3-oxoprop-1-en-1-yl)phenyl)-N-(p-tolyl)acetamide]",,,,,,,,41.3,GI50 (HCT 116 cells): 6.85 µM
"O=C(Cc1ccc(/C=C/C(=O)c2ncc[nH]2)cc1)Nc1ccc(Br)cc1 [IPE-9, (E)-2-(-4(3-(1H-imidazol-2-yl)-3-oxoprop-1-en-1-yl)phenyl)-N-(4-bromophenyl)acetamide]",,,,,,,,17.9,"GI50, all but two of the cell lines each in the leukemia and colon cancer panels (NCI 60 cancer cell lines): sub-micromolar"
"Cn1ccnc1C(=O)/C=C/c1ccc(CC(=O)Nc2ccc(F)cc2)cc1 [IPE-19, (E)-N-(4-Fluorophenyl)-2-(4-(3-(1-methyl-1H-imidazol-2-yl)-3-oxoprop-1-en-1-yl)phenyl)acetamide]",,,,,,,no increase in global histone acetylation or tubulin acetylation,33.1,GI50 (HCT 116 cells): 6.56 µM

# More lines, main results first:
IC50 (HDAC1) [µM],IC50 (HDAC2) [µM],IC50 (HDAC3) [µM],IC50 (HDAC6) [µM],IC50 (HDAC8) [µM],remaining activity at 100 µM (HDAC8) [%],SMILES,global histone H3 acetylation and tubulin acetylation [1],activity at 10 µM [3] [%],further results
> 200,> 200,> 200,> 200,13 ± 1,20 to 60,"Cn1ccnc1C(=O)/C=C/c1ccc(CC(=O)Nc2cc(F)c(F)c(F)c2)cc1 [IPE-24, (E)-2-(4-(3-(1-methyl-1H-imidazol-2-yl)-3-oxoprop-1-en-1-yl)phenyl)-N-(3,4,5-trifluorophenyl)acetamide]",,22.7,"GI50, all leukemia cell lines (NCI 60 cancer cell lines): upper nanomolar"
> 200,> 100,> 200,> 100,15 ± 1,20 to 60,"Cn1ccnc1C(=O)/C=C/c1ccc(CC(=O)Nc2cc(C(F)(F)F)cc(C(F)(F)F)c2)cc1 [IPE-26, (E)-N-(3,5-bis(trifluoromethyl)phenyl)-2-(4-(3-(1-methyl-1H-imidazol-2-yl)-3-oxoprop-1-en-1-yl)phenyl)acetamide]",,69,
> 100,> 100,> 100,> 100,12 ± 1,20 to 60,"C#Cc1ccc(NC(=O)Cc2ccc(/C=C/C(=O)c3nccn3C)cc2)cc1 [IPE-27, (E)-N-(4-Ethynylphenyl)-2-(4-(3-(1-methyl-1H-imidazol-2-yl)-3-oxoprop-1-en-1-yl)phenyl)acetamide]",,53.5,
> 100,> 100,> 100,> 100,> 100,,"Cn1ccnc1C(=O)/C=C/c1ccc(CC(=O)Nc2ccc(Br)cc2)cc1 [IPE-18, (E)-N-(4-Bromophenyl)-2-(4-(3-(1-methyl-1H-imidazol-2-yl)-3-oxoprop-1-en-1-yl)phenyl)acetamide]",,19.9,
12 ± 1,8.9 ± 0.6,16 ± 1,8.6 ± 4.9,9 ± 0.5,,"Cn1ccnc1C(=O)/C=C/c1ccc(CC(=O)Nc2c(F)c(F)c(F)c(F)c2F)cc1 [IPE-25, (E)-2-(4-(3-(1-methyl-1H-imidazol-2-yl)-3-oxoprop-1-en-1-yl)phenyl)-N-(perfluorophenyl)acetamide]",,61.4,
